The text below walks through data of ChEMBL document CHEMBL4002592, “Piperlongumine derived cyclic sulfonamides (sultams): Synthesis and in vitro exploration for therapeutic potential against HeLa cancer cell lines” (2017).

Structures can show the parent of a compound that is named as a salt.

Broadly, the GI50 is the concentration that inhibits growth by half.

Holding throughout (assay type): functional
Assay [1] concerns HeLa. The assay is described as follows: Cytotoxicity against human HeLa cells assessed as cell growth at 10^-5 M after 48 hrs by SRB assay relative to control. The note with it: read-out: Activity. An outline of the steps: (§1)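 HeLa (NCI source) kept in RPMI 1640 with 10% FBS and 2 mM L-glutamine, 37°C, 5% CO2. Cells seeded at 5,000/well, incubated overnight, then exposed 48 h to drug at final 10^-4 to 10^-7 M from 10^-2 M DMSO stock. Fixed with 10% TCA, stained with 0.4% SRB for 20 min, dye dissolved in 10 mM Tris, OD 540 nm. % growth = 100×(T–T₀)/(C–T₀). Mean of three experiments.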
For orientation: Sulforhodamine B stains cellular protein and so reports cell mass.

For assay [2], the system named is HeLa. The assay is described as follows: Cytotoxicity against human HeLa cells assessed as cell growth at 10^-6 M after 48 hrs by SRB assay relative to control. As to conditions: read-out: Activity. In a few lines: as §1
Assay [3] relates to HeLa. Nature of the assay: Cytotoxicity against human HeLa cells assessed as cell growth at 10^-4 M after 48 hrs by SRB assay relative to control. As to conditions: read-out: Activity. An outline of the steps:
as §1

In assay [4] the test system is HeLa. Nature of the assay: Cytotoxicity against human HeLa cells assessed as cell growth at 10^-7 M after 48 hrs by SRB assay relative to control. The note with it: read-out: Activity. An outline of the steps:
as §1

Assay [5] concerns HeLa. Nature of the assay: Cytotoxicity against human HeLa cells assessed as growth inhibition after 48 hrs by SRB assay. In a few lines:
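HeLa in RPMI 1640/10% FBS/2 mM glutamine, seeded at 5,000 cells/well overnight, then treated 48 h at final 10^-4 to 10^-7 M (DMSO stock 10^-2 M). Read by SRB: TCA fixation, 0.4% SRB stain, Tris solubilisation, OD 540 nm. Growth corrected for time-zero OD. Mean % growth plotted against molar concentration; GI50 taken as the concentration giving 50% growth inhibition.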

Take `COc1ccc(/C=C/C(=O)N2CCC=CS2(=O)=O)cc1`: the growth at 10 µM with HeLa [1] was 68.1%. The growth at 1 µM in the assay on HeLa [2] was 83.8%. In addition, in the assay with HeLa [3], the growth at 100 µM was -55.3%. Moreover, the growth at 0.1 µM with HeLa [4] is 84.7%. In addition, in the assay on HeLa [5], the GI50 was 24.4 µM and the “growth inhibition (GI)” value is “Dose-dependent effect”.
Take `Cc1cccc(/C=C/C(=O)N2CCC=CS2(=O)=O)c1`: the growth at 10 µM in the assay with HeLa [1] came to 35%. In the assay with HeLa [2], the growth at 1 µM came to 89.5%. Moreover, in the assay with HeLa [3], the growth at 100 µM was -67.1%. In the assay with HeLa [4], the growth at 0.1 µM came to 99.9%. In the assay with HeLa [5], the GI50 is 20.7 µM and the “growth inhibition (GI)” value was “Dose-dependent effect”.
In the case of `COc1ccccc1/C=C/C(=O)N1CCC=CS1(=O)=O`, the growth at 10 µM in the assay on HeLa [1] was 14.6%. For the same compound, the growth at 1 µM in the assay with HeLa [2] is 35%. Further, in the assay on HeLa [3], the growth at 100 µM was -80.1%. Also, the growth at 0.1 µM in the assay with HeLa [4] was found to be 76.7%. Besides, in the assay with HeLa [5], the GI50 is 0.1 µM and the “growth inhibition (GI)” value was “Dose-dependent effect”.
Regarding `O=C(/C=C/c1cccs1)N1CCC=CS1(=O)=O`, in the assay with HeLa [1], the growth at 10 µM was determined as 53.4%. Moreover, in the assay with HeLa [2], the growth at 1 µM came to 74.2%. Further, in the assay on HeLa [3], the growth at 100 µM was -75.3%. The growth at 0.1 µM with HeLa [4] turned out to be 92.1%. In the assay on HeLa [5], the GI50 was 18.8 µM and the “growth inhibition (GI)” value was “Dose-dependent effect”.
Turning to `Cc1ccc(C(=O)N2CCC=CS2(=O)=O)cc1[N+](=O)[O-]`, the growth at 10 µM in the assay on HeLa [1] worked out at 67.6%. Moreover, in the assay on HeLa [2], the growth at 1 µM is 93.7%. Moreover, in the assay with HeLa [3], the growth at 100 µM is -11.2%. For the same compound, the growth at 0.1 µM with HeLa [4] came to 97.1%. In addition, in the assay on HeLa [5], the GI50 turned out to be 39.2 µM and the “growth inhibition (GI)” value is “Dose-dependent effect”.
With `O=C(/C=C/c1c[nH]c2ccc(F)cc12)N1CCC=CS1(=O)=O`, the growth at 10 µM in the assay with HeLa [1] is 25.3%. Moreover, the growth at 1 µM in the assay with HeLa [2] is 87.6%. Moreover, the growth at 100 µM with HeLa [3] is -48%. Further, the growth at 0.1 µM in the assay on HeLa [4] came to 90.4%. In the assay with HeLa [5], the GI50 was 18.8 µM and the “growth inhibition (GI)” value is “Dose-dependent effect”.
Take `O=C(/C=C/c1c(Cl)nc2ccccn12)N1CCC=CS1(=O)=O`: the growth at 10 µM with HeLa [1] was determined as 20.6%. Moreover, in the assay with HeLa [2], the growth at 1 µM amounted to 59%. Further, the growth at 100 µM with HeLa [3] is -78.5%. The growth at 0.1 µM in the assay on HeLa [4] was 87%. In addition, in the assay on HeLa [5], the GI50 stood at 8.2 µM and the “growth inhibition (GI)” value was “Dose-dependent effect”.
Consider `COc1cccc(/C=C/C(=O)N2CCC=CS2(=O)=O)c1`, for which the growth at 10 µM in the assay with HeLa [1] turned out to be 68.7%. Also, in the assay with HeLa [2], the growth at 1 µM amounted to 92.2%. In the assay with HeLa [3], the growth at 100 µM was -79.7%. Besides, the growth at 0.1 µM in the assay with HeLa [4] is 90.8%. In addition, in the assay with HeLa [5], the GI50 came out at 23.7 µM and the “growth inhibition (GI)” value is “Dose-dependent effect”.
Take `O=C(/C=C/c1cccc(C(F)(F)F)c1)N1CCC=CS1(=O)=O`: in the assay with HeLa [1], the growth at 10 µM came out at 34.9%. The growth at 1 µM with HeLa [2] was determined as 86.3%. For the same compound, in the assay on HeLa [3], the growth at 100 µM is -64.8%. Besides, in the assay on HeLa [4], the growth at 0.1 µM came to 95.5%. Moreover, in the assay on HeLa [5], the GI50 came to 19.6 µM and the “growth inhibition (GI)” value was “Dose-dependent effect”.
Turning to `O=C(c1cccc(Cl)c1)N1CCC=CS1(=O)=O`, the growth at 10 µM with HeLa [1] is 55.4%. In the assay on HeLa [2], the growth at 1 µM worked out at 86.7%. Moreover, the growth at 100 µM in the assay on HeLa [3] came out at 10.8%. Further, the growth at 0.1 µM in the assay on HeLa [4] turned out to be 100%. Besides, in the assay with HeLa [5], the GI50 was 45.4 µM and the “growth inhibition (GI)” value was “Dose-dependent effect”.
With `Cc1ccc(/C=C/C(=O)N2CCC=CS2(=O)=O)cc1`, the growth at 10 µM in the assay with HeLa [1] was found to be 26.3%. The growth at 1 µM in the assay with HeLa [2] amounted to 81.4%. In addition, the growth at 100 µM in the assay on HeLa [3] was -33.5%. Besides, the growth at 0.1 µM in the assay on HeLa [4] was found to be 86.8%. In the assay on HeLa [5], the GI50 is 18.6 µM and the “growth inhibition (GI)” value was “Dose-dependent effect”.
In the case of `COc1cccc2c1C(=O)c1c(O)c3c(c(O)c1C2=O)C[C@@](O)(C(=O)CO)C[C@@H]3O[C@H]1C[C@H](N)[C@H](O)[C@H](C)O1` [DOXORUBICIN HYDROCHLORIDE], in the assay on HeLa [1], the growth at 10 µM was -84.1%. Also, the growth at 1 µM in the assay on HeLa [2] is -82.9%. Moreover, the growth at 100 µM in the assay on HeLa [3] is -84.6%. Also, the growth at 0.1 µM with HeLa [4] is -76.8%. Besides, in the assay with HeLa [5], the GI50 is under 0.1 µM.
Turning to `O=C(/C=C/c1cccc(F)c1)N1CCC=CS1(=O)=O`, the growth at 10 µM in the assay on HeLa [1] is -39.2%. Besides, in the assay on HeLa [2], the growth at 1 µM is 42.4%. Besides, the growth at 100 µM in the assay with HeLa [3] was -69%. For the same compound, in the assay on HeLa [4], the growth at 0.1 µM came out at 96.8%. In addition, in the assay on HeLa [5], the concentration for 50% growth inhibition (GI50) is under 0.1 µM and the “growth inhibition (GI)” value was “Dose-dependent effect”.
Consider `COc1cc(/C=C/C(=O)N2CCC=CS2(=O)=O)cc(OC)c1OC`, for which the growth at 10 µM in the assay on HeLa [1] turned out to be 46.8%. In addition, the growth at 1 µM in the assay with HeLa [2] came to 71.4%. Besides, the growth at 100 µM in the assay with HeLa [3] is -80.6%. Further, the growth at 0.1 µM with HeLa [4] is 79.8%. Moreover, in the assay on HeLa [5], the GI50 is 14.3 µM and the “growth inhibition (GI)” value was “Dose-dependent effect”.
In the case of `O=C(/C=C/c1ccoc1)N1CCC=CS1(=O)=O`, the growth at 10 µM in the assay on HeLa [1] is 57.7%. In the assay with HeLa [2], the growth at 1 µM was 80.2%. The growth at 100 µM in the assay with HeLa [3] was -78.1%. Also, the growth at 0.1 µM in the assay on HeLa [4] worked out at 92%. Besides, in the assay on HeLa [5], the GI50 stood at 20.3 µM and the “growth inhibition (GI)” value is “Dose-dependent effect”.
For `O=C(/C=C/c1ccc(Cl)cc1)N1CCC=CS1(=O)=O`, the growth at 10 µM in the assay with HeLa [1] was 53.5%. The growth at 1 µM in the assay on HeLa [2] is 80.2%. For the same compound, the growth at 100 µM with HeLa [3] was -30.5%. The growth at 0.1 µM in the assay on HeLa [4] was found to be 90.7%. Also, in the assay on HeLa [5], the GI50 is 26.4 µM and the “growth inhibition (GI)” value was “Dose-dependent effect”.
Regarding `O=C(/C=C/c1ccccc1F)N1CCC=CS1(=O)=O`, the growth at 10 µM with HeLa [1] stood at 52.4%. Also, in the assay with HeLa [2], the growth at 1 µM was determined as 62.3%. For the same compound, the growth at 100 µM with HeLa [3] is -75.3%. Besides, in the assay with HeLa [4], the growth at 0.1 µM stood at 78.5%. In the assay with HeLa [5], the GI50 was determined as 13.7 µM and the “growth inhibition (GI)” value was “Dose-dependent effect”.
Turning to `O=C(/C=C/c1cccc(-c2ccccc2)c1)N1CCC=CS1(=O)=O`, the growth at 10 µM with HeLa [1] came out at 32.9%. Besides, the growth at 1 µM with HeLa [2] amounted to 86.5%. Moreover, in the assay with HeLa [3], the growth at 100 µM is -63%. Further, in the assay with HeLa [4], the growth at 0.1 µM amounted to 97.6%. Moreover, in the assay on HeLa [5], the 50% growth inhibitory concentration (GI50) stood at 19.8 µM and the “growth inhibition (GI)” value was “Dose-dependent effect”.
Turning to `O=C(/C=C/c1ccc([N+](=O)[O-])cc1)N1CCC=CS1(=O)=O`, in the assay on HeLa [1], the growth at 10 µM came to 59%. Also, the growth at 1 µM in the assay on HeLa [2] turned out to be 90.4%. Further, the growth at 100 µM in the assay with HeLa [3] was -71.6%. Further, the growth at 0.1 µM with HeLa [4] was found to be 100%. In addition, in the assay on HeLa [5], the GI50 was determined as 24.4 µM and the “growth inhibition (GI)” value is “Dose-dependent effect”.
As to `COc1cc(/C=C/C(=O)N2CCC=CS2(=O)=O)cc(OC)c1`, the growth at 10 µM in the assay with HeLa [1] was -60.1%. Besides, the growth at 1 µM in the assay with HeLa [2] amounted to 32.5%. Besides, the growth at 100 µM with HeLa [3] was -78.4%. Also, the growth at 0.1 µM in the assay with HeLa [4] is 82.5%. In the assay on HeLa [5], the GI50 is under 0.1 µM and the “growth inhibition (GI)” value was “Dose-dependent effect”.
